Reference: paper PMC6500440 (International Journal of Nanomedicine, 2019)
Like-named read-outs stand apart in the source and are kept apart here.

Experiments:
[1] = Lipid solubilization assay; type: physicochemical; conditions: 5.0 mg/mL LUVs in 10 mM sodium phosphate buffer pH 7.4, before addition of 22A peptide
In short: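 Phospholipid (POPC or egg sphingomyelin) chloroform stock was dried under nitrogen and hydrated in 10 mM sodium phosphate, pH 7.4. It then went through 5–7 freeze-thaw cycles and was extruded 10 times through 100 nm membranes, at 25°C for POPC and 45°C for eSM. The 5.0 mg/mL LUV suspension was read for turbidity as UV absorbance at 600 nm on a microplate spectrophotometer.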

[2] = Dynamic light scattering particle size; type: physicochemical
In short: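 LUVs (POPC or egg sphingomyelin) were made by drying the chloroform stock under nitrogen, hydrating in 10 mM sodium phosphate pH 7.4, doing 5–7 freeze-thaw cycles, and extruding 10× through 100 nm membranes (25°C POPC, 45°C eSM). For sHDL, 5.0 mg/mL lipid and peptide solutions were mixed 1:1 wt/wt (~3.75:1 molar). Samples were diluted to 1.0 mg/mL peptide, and intensity- and volume-weighted distributions were read at 25°C.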

[3] = cited from earlier work
[4] = Gel permeation chromatography; type: physicochemical
In short: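 Test peptide alone in buffer, no phospholipid, at 1, 5 and 10 mg/mL; one condition also incubated at 50°C. Analysed by size-exclusion GPC on a TSK G3000SWx column (7.8 mm×30 cm), eluted with PBS at 1.0 mL/min at ambient temperature, UV detection at 220 nm. Molecular weight was assigned from retention time.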

[5] = target: the molecule itself; assay: SEC + other: dynamic light scattering
[6] = lipid LUV + 22A 1:1 wt/wt incubated 24 hr at 25°C
[7] = as restated in Results, no reference given
[8] = 22A 1 mg/mL in buffer without phospholipid, after incubation at 50°C
[9] = 22A in buffer without phospholipid, before dissociation

Molecule: CCCCCCCC/C=C\CCCCCCCC(=O)O[C@H](COC(=O)CCCCCCCCCCCCCCC)COP(=O)([O-])OCC[N+](C)(C)C [POPC, 1-palmitoyl-2-oleoyl-sn-glycero-3-phosphocholine]
- UV 600 nm absorbance (turbidity) of LUV solution [1]: 0.26
- LUV diameter ([2]; extruded LUVs, 5.0 mg/mL solutions, before addition of 22A peptide): 120 nm
- DLS volume (distribution, %): LUV [2, 6]: 0.1%
- DLS volume (distribution, %): sHDL [2, 6]: 99.9%
- DLS intensity (size, nm): LUV ([2]; lipid LUV + 22A 1:1 wt/wt incubated 24 hr at 25°C, remaining liposomes): 137.3 nm
- DLS volume (distribution, %): sHDL ([2]; lipid LUV + 22A 1:1 wt/wt incubated 24 hr at 37°C): 100%
- DLS volume (distribution, %): sHDL ([2]; lipid LUV + 22A 1:1 wt/wt incubated 24 hr at 50°C): 100%
- transition temperature (Tm) [3, 7]: −2 °C
- transition temperature (Tm) [3]: −2 °C

Molecule: PVLDLFRELLNELLEALKQKLK [22A]
- GPC retention time of monomeric peptide [4, 8]: 14.9 min
- molecular weight corresponding to GPC retention time, monomeric peptide [4, 8]: ~ 2500 Da
- association state of peptide without lipid ([4]; 22A in buffer without phospholipid, 1, 5 and 10 mg/mL, initial, GPC and DLS): self-associated
- GPC retention time of self-associated peptide [4, 9]: 9.6 min
- molecular weight corresponding to GPC retention time, self-associated peptide [4, 9]: ~ 145,000 Da

Molecule: synthetic sphingomyelin [sSM]
- transition temperature (Tm) [3, 7]: approximately 40 °C

B1: ESP-24218 peptide (22A), ApoA-I-mimetic peptide (peptide)
peptide: PVLDLFRELLNELLEALKQKLK
- binding result [5]: binds
